The sample as a whole holds a higher share of hits than the screen did.
PKD1 kinase inh = blocks activity of human protein kinase D1. Q15139. PKD1 kinase fluorescence polarization assay. inhibition, % (concentration not given with the values). 200,000 compounds, 0.056% hits
ABCB1 block = inhibitors of human ABCB1 transporter, ABCG2 counter-screen. CCRF-Adr cells, JC-1 efflux, flow cytometry. inhibition, % at 6.6 µM. 190,000 compounds, 0.067% hits. AID 1326; in the data active = inhibition above about 40%;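 also: 0% = vehicle and 100% = reference inhibitor; higher value means more JC-1 retained so stronger ABCB1 efflux block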
Target sequence (P08183 whole entry, looked up): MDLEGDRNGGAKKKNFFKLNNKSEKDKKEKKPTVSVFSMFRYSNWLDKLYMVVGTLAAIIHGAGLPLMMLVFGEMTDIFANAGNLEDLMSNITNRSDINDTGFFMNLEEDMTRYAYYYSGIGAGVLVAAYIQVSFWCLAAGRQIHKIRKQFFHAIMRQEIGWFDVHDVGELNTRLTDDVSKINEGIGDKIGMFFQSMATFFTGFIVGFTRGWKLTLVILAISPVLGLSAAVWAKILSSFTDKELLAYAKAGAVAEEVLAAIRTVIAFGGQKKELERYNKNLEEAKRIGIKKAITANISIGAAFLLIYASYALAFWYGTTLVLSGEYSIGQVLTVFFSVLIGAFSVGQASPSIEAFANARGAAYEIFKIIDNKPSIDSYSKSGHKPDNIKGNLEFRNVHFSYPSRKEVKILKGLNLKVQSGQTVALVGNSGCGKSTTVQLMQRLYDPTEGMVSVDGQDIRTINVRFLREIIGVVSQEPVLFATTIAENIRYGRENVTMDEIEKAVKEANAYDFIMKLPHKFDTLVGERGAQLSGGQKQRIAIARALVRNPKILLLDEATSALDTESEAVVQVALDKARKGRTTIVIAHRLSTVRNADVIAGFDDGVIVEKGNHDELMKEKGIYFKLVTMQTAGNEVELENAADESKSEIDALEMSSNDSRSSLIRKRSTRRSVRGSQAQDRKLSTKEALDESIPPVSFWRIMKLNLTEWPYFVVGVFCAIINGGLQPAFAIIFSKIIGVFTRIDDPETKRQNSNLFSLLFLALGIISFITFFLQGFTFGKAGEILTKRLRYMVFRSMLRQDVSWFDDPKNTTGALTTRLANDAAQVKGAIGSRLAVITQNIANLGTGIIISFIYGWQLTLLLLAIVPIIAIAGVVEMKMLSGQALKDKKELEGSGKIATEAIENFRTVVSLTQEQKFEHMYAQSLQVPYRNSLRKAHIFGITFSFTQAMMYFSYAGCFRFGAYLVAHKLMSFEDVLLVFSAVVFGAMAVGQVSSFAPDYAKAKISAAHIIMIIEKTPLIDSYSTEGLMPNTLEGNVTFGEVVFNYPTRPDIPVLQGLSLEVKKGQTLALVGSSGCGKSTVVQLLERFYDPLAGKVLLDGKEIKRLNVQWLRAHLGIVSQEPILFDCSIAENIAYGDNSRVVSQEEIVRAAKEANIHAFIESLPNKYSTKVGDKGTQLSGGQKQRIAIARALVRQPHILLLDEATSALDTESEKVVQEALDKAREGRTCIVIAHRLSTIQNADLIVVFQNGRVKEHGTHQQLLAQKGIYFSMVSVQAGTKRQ
Avidin bead fluor = avidin bead compound fluorescence profile. Avidin beads, compound fluorescence 488/530 nm, flow cytometry; hits give high values. fluorescence (KMESF) at 10 µM. 220,000 compounds, 0.38% hits. AID 1775; in the data active = fluorescence above about 47
ABCG2 block = human ABCG2 inhibition, ABCB1 as counter-screen. 190,000 compounds, 0.1% hits. IgMXP3 cells, JC-1 efflux, flow cytometry. inhibition, % at 6.6 µM. Q9UNQ0;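 active = inhibition above 80%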;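 also: 0% = DMSO and 100% = nicardipine control wells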
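System: two drug-resistant human cell lines, ABCG2 and ABCB1; controls: nicardipine high and DMSO low controls; times: 10 min exposure at 25 °C with rotation, no wash; detection: flow cytometry of retained JC-1 fluorescence; read-out basis: percent efflux inhibition, scaled nicardipine 100% to DMSO 0%; doses: one concentration, 6.6 µM final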
GSH fluor = GSH bead compound fluorescence profile; GSH beads flow cytometry, compound fluorescence 488/530 nm; hits give high values; AID 1776; 190,000 compounds, 0.25% hits; fluorescence (KMESF) at 10 µM; in the data active = fluorescence above about 89;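 also: glutathione beads carrying GST-tagged Bcl family fusion proteins plus one bare bead set; values are compound well signal with DMSO vehicle wells as background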
Lmaj promast = reduces viability of Leishmania major promastigotes; inhibition, % at 10 µM; 200,000 compounds, 9% hits; resazurin fluorescence viability;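 also: promastigotes grown with compound for 44 hours at 28 °C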
* = called active by the depositor; nt = not tested or not shown. Rule as the data show it, unless noted: active = inhibition above about 50%; inactive = the rest.

SMILES	PKD1 kinase inh	ABCB1 block	Avidin bead fluor	ABCG2 block	GSH fluor	Lmaj promast
COCC(=O)Nc1ccc(C(=O)Nc2ccccc2Cl)cc1	-0.4	0.0	10	1.0	16	-3.9
O=C(CN1CCN(c2nc(-c3ccccc3)cs2)CC1)NNC(=O)c1ccco1	0.2	0.5	9	1.2	11	-4.8
CC(=O)NNC(=S)NC(=O)c1ccc(C)cc1	1.0	0.0	14	0.5	8	9.9
O=C(/C=C/c1ccc(OCCCF)cc1)Nc1ccnc(-c2cccnc2)n1	0.4	0.2	10	2.9	12	2.1
CCn1c(CNc2nc3ccccc3n2C(C)C)nc2ccccc21	-0.4	1.5	16	3.8	33	99.8*
COc1cccc(CN(C)CC(=O)Nc2ccccc2C(C)C)c1	-2.8	1.2	10	8.7	18	27.4
Cc1ccc(N2C(=O)C3CC(c4ccccc4)=C4C5C=CC(C6C(=O)N(c7ccc(C)cc7C)C(=O)C56)C4C3C2=O)c(C)c1 (stereo not given)	-1.0	-0.3	8	-2.1	10	77.8*
CC(C)(C)c1ccc(OCC(=O)NCc2ccco2)cc1	-14.8	0.8	37	4.1	18	70.8*
CCN(CC)CCn1c(=N)n(CC(O)COc2cccc(C)c2)c2ccccc21 (stereo not given)	0.4	-0.2	16	11.7	14	100.1*
O=C(Nc1nnc(COc2ccc(Cl)cc2)s1)c1ccc([N+](=O)[O-])cc1	-16.8	-0.1	25	-0.6	12	-5.1
NC(=O)c1cc([N+](=O)[O-])ccc1NCCN1C(=O)c2ccccc2C1=O	7.0	1.2	10	13.5	16	-2.8
Cc1cc(C)n2c(SCC(=O)NC3CCCCC3)nnc2n1	-8.8	0.8	8	3.1	28	-0.8
O=C(c1ccc(S(=O)(=O)Cc2cc(F)ccc2F)c([N+](=O)[O-])c1)N1CCCCC1	0.9	nt	14	2.1	9	78.2*
CCn1cc(C(=O)O)c(=O)c2cc(F)c(N3CCN(C(=S)NC(=O)c4ccc(F)c(F)c4)CC3)cc21	1.6	0.0	9	0.4	9	-4.0
O=C1/C(=C/c2cccc([N+](=O)[O-])c2)CCc2ccccc21	-3.5	1.1	3	17.6	8	95.4*
COC(=O)c1ccc(CSc2nc3c(c(=O)n2-c2ccccc2)SCC3)o1	-1.3	3.2	4	5.1	24	87.4*
CC(C)NC(=O)NNC(=O)c1cc(COc2cc(Cl)cc(Cl)c2)on1	nt	nt	8	nt	nt	nt
Clc1ccc(C2CC(c3ccccc3)Nc3ncnn32)cc1 (stereo not given)	5.9	0.6	13	3.2	20	-5.9
CCOCCOc1cccc(C(=O)NC(c2ccccc2)C(C)C)c1 (stereo not given)	6.8	0.4	11	13.1	13	8.7
CC(C)(C)c1ccccc1NC(=O)NC1CCN(Cc2c(F)cccc2Cl)CC1	nt	nt	7	nt	nt	nt
O=C(O)c1cnc(-c2ccccc2)nc1Oc1ccccc1	-2.6	0.2	9	2.7	26	-9.0
CC(C)n1c(Nc2ccccc2)nc2ccccc21	0.4	0.8	25	1.6	19	9.0
Cc1cc2ccccc2n1CCNC(=O)c1cccs1	0.2	-1.1	4	0.2	16	-4.8
O=C(c1cccs1)N1CCN(C2CCN(Cc3ccccc3)CC2)CC1	-1.0	0.5	12	1.0	35	90.9*
Cc1cccc(NC(=S)N(CCN(C)C)C(C)c2cccnc2)c1 (stereo not given)	5.1	0.0	9	0.6	18	15.6
SMILES	PKD1 kinase inh	ABCB1 block	Avidin bead fluor	ABCG2 block	GSH fluor	Lmaj promast
CCN1CCN(c2nc3ccccc3nc2C(C#N)C(=O)OC2CCCCC2)CC1 (stereo not given)	-12.3	2.0	13	4.8	17	84.9*
O=C(CSc1nc2ccc([N+](=O)[O-])cc2[nH]1)NCCc1ccccc1	-16.8	1.2	61*	10.3	15	1.4
Cc1ccc(Cl)cc1N1CCN(C(=O)CN(C2CCCCC2)S(C)(=O)=O)CC1	4.6	1.6	18	3.7	20	8.2
CCOC(=O)N1CCN(C(=O)CCCn2c(=S)[nH]c3ccsc3c2=O)CC1	-7.3	0.0	10	0.2	16	-7.9
CCC(C)NS(=O)(=O)c1ccc(NC(=O)C(Sc2ccccc2)c2ccccc2)cc1 (stereo not given)	-10.5	-0.2	8	3.5	21	68.2*
Cc1ccc(C)c(-c2nc3cc(N)ccc3o2)c1	2.6	-0.1	61*	0.9	14	1.6
O=C(NCc1ccco1)c1ccc(COc2ccc(Cl)cc2)cc1	-3.1	nt	8	nt	6	50.3*
O=C(Nc1nccs1)C1CC2CCC1C2 (stereo not given)	-3.0	0.3	10	1.4	7	1.6
CC1(C)C(CSc2nc3ccccc3[nH]2)C1(Cl)Cl (stereo not given)	9.2	2.4	9	24.5	10	73.8*
CCNC(=S)N1CCN(Cc2ccc3c(c2)OCO3)CC1	-4.3	0.2	11	0.2	14	-6.4
CCCOC(=O)c1ccc(Oc2cn[nH]c2-c2ccc(OCC(=O)NN)cc2O)cc1	nt	nt	12	nt	nt	nt
Cc1ccc(OCCSc2nc(NC(C)C)nc(NC(C)C)n2)cc1	-13.3	0.5	9	3.2	23	34.0
COc1ccc(-n2c(C)cc(/C=N/Nc3nc(N4CCOCC4)nc(N4CCOCC4)n3)c2C)cc1	-8.0	1.9	14	8.6	13	97.5*
O=C(CSCc1ccc(Cl)cc1)NCc1ccccn1	-1.5	0.5	4	8.8	5	-7.3
CC(=O)NS(=O)(=O)c1ccc(NC(=O)C(Sc2ccccc2)c2ccccc2)cc1 (stereo not given)	-11.8	0.0	13	0.7	30	-11.5
O=S(=O)(c1ccc(Br)s1)N1CCc2ccccc2C1	-13.2	0.5	48*	0.7	26	5.0
COc1cccc(NC(=O)NCCCSC2CCCCC2)c1	2.9	0.4	39	3.2	12	4.7
COc1ccc(CCNC(=O)COc2ccc(N(C)S(=O)(=O)c3ccc(Cl)cc3)cc2)cc1	-1.0	5.1	12	15.2	14	96.6*
CC(C)c1ccc(-c2nc(N3CCCCC3)[nH]c(=O)c2C#N)cc1	-7.4	0.2	2	0.7	37	31.7
Cc1cc(/C=N/n2cnnc2)c(C)n1-c1ccc(OCc2ccc(F)cc2)cc1	6.3	0.9	9	12.2	28	76.6*
Cc1cccc(-c2nc(NCCCN3CCOCC3)c3ccccc3n2)c1	-5.1	3.4	15	8.9	21	100.4*
Cc1ccc([N+](=O)[O-])cc1-c1ccc(/C=N\n2nnnc2N)o1	-6.3	-0.2	12	15.1	8	51.3*
O=C(c1ccco1)N1CCN(c2ccc([N+](=O)[O-])c(N3CCOCC3)c2)CC1	1.1	1.0	4	12.3	13	5.7
